Holding throughout (conditions): cattle
Series [1] addresses T1, cholesterol side-chain cleavage cytochrome P450 (mitochondrial) (Bos taurus, UniProt P00189).
T1 sequence (P00189 whole entry): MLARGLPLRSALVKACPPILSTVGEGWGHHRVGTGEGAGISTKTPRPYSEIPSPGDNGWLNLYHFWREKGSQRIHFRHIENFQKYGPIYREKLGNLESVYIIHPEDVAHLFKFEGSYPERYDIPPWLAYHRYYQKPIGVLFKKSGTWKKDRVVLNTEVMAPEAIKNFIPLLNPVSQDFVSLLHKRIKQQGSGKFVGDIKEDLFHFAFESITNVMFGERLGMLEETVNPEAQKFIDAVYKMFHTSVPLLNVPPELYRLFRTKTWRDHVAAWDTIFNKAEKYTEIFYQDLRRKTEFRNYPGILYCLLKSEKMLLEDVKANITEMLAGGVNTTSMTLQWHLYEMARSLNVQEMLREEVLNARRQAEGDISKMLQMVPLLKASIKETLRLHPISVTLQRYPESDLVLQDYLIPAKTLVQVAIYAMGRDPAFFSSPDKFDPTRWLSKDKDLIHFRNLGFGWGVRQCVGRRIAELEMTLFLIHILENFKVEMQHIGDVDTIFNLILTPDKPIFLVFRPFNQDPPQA
Description: Percent inhibition of cholesterol side-chain cleavage cytochrome P450 at 100 uM in bovine adrenocortical mitochondrial acetone powder preparations. The method, boiled down: (§1)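 CSCC activity in adrenal preparations assayed by the previously reported method. Inhibitor tested at a final concentration of 100 μM or below. Isocaproic acid product volatilized in a heated vacuum desiccator and measured by liquid scintillation counting. Percent inhibition is taken from at least six data points across two separate experiments, with standard deviation from the mean.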

Series [2] addresses T1, cholesterol side-chain cleavage cytochrome P450 (mitochondrial). Description: Percent inhibition of cholesterol side-chain cleavage cytochrome P450 at 1 uM in bovine adrenocortical mitochondrial acetone powder preparations. The method, boiled down: as §1
For series [3] the target is unchanged. Description: Percent inhibition of cholesterol side-chain cleavage cytochrome P450 at 10 uM in bovine adrenocortical mitochondrial acetone powder preparations. The method in brief: as §1

In general, inhibition refers to the percentage by which the read-out fell short of the control.

As for `CO[C@H]1CC[C@@]2(C)C(CC[C@H]3[C@@H]4CC[C@H](C(C)NCCC(C)C)[C@@]4(C)CC[C@@H]32)C1` (some centres undefined), in series [1], the inhibition at 100 µM was 21%.

As for `CCC(C)CNC(C)[C@H]1CC[C@H]2[C@@H]3CC=C4C[C@@H](OC)CC[C@]4(C)[C@H]3CC[C@]12C` (some centres undefined), the inhibition at 100 µM in series [1] came out at 100%. In series [2], this compound gave an inhibition at 1 µM of 12%. In addition, testing at 10 µM in series [3] gave an inhibition of 89%.

On to `CC(C)CCNC(C)[C@H]1CC[C@H]2[C@@H]3CCC4C[C@@H](O)CC[C@]4(C)[C@H]3CC[C@]12C` (some centres undefined), for which the inhibition at 100 µM in series [1] turned out to be 28%.

In series [1], `CC(C)CCNC(C)[C@H]1CC[C@H]2[C@@H]3CC=C4C[C@@H](O)CC[C@]4(C)[C@H]3CC[C@]12C` (some centres undefined) displayed an inhibition at 100 µM of 93%. For the same compound, the inhibition at 1 µM in series [2] amounted to 10%. The compound further displayed an inhibition at 10 µM in series [3] of 75%.

`CO[C@H]1CC[C@@]2(C)C(=CC[C@H]3[C@@H]4CC[C@H](C(C)NCCC(C)C)[C@@]4(C)CC[C@@H]32)C1` (some centres undefined) registered an inhibition at 100 µM in series [1] of 99%. The inhibition at 1 µM in series [2] was 14%. Besides, the inhibition at 10 µM in series [3] came to 86%.

Regarding `CC(C)CCNC(C)[C@H]1CC[C@H]2[C@@H]3CCC4CC(=O)CC[C@]4(C)[C@H]3CC[C@]12C` (some centres undefined), in series [1], the inhibition at 100 µM was found to be 3%.

As for `CO[C@@H]1CC[C@@]2(C)C(CC[C@H]3[C@@H]4CC[C@H](N(C)CCCC(C)C)[C@@]4(C)CC[C@@H]32)C1` (some centres undefined), the inhibition at 100 µM in series [1] was determined as 3%.

`CC(C)CCCN(C)[C@H]1CC[C@H]2[C@@H]3CCC4C[C@@H](O)CC[C@]4(C)[C@H]3CC[C@]12C` (some centres undefined): the inhibition at 100 µM in series [1] came out at 26%.

`CO[C@H]1CCC2(C)C(CC[C@@H]3[C@@H]2CCC2(C)[C@@H](N(C)CCCC(C)C)CC[C@@H]32)C1` (some centres undefined) displayed an inhibition at 100 µM in series [1] of 5%.

`CC(C)CCCN(C)[C@H]1CCC2C3CC=C4C[C@@H](O)CCC4(C)C3CCC21C` (some centres undefined): at 100 µM the inhibition in series [1] was 78%. Moreover, the inhibition at 10 µM in series [3] turned out to be 29%.

The compound `CO[C@H]1CCC2(C)C(=CCC3C2CCC2(C)C3CC[C@@H]2N(C)CCCC(C)C)C1` (some centres undefined) came in with an inhibition at 100 µM in series [1] of 86%. In series [3], this compound returned an inhibition at 10 µM of 30%.

Source of the values: ChEMBL document CHEMBL1121691, “Inhibition of cholesterol side-chain cleavage. 4. Synthesis of A or B ring modified azacholesterols” (J Med Chem, 1981).
